“And” between values parts separate entries of the source, which are not always exact repeats. Identical values can stand only once.
Assays:
[1] = test system: Mus musculus; test: Compound was evaluated for antitumor activity (T/C) in PNX/109/TC carcinoma Xenograft, at a dosage 20 mg/kg on day 14; type: functional, organism-based; set-up: dose 20 mg/kg
In short: (§1)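 PNX/109/TC (CH1) ovarian tumor fragments implanted subcutaneously in the flanks of nude mice. Once tumors were palpable, mice were randomized into 6 per treated group and 10 controls. Dosing was ip in arachis oil on days 0, 7, 14 and 21, at the MTD and two 2-fold dilutions, with tumor dimensions taken on days 0, 7, 14, 21 and 28. T/C is treated RTV over control RTV, with RTV relative to start volume.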

[2] = test system: Mus musculus; test: Compound was evaluated for antitumor activity (T/C) in HT1376 carcinoma Xenograft, at a dosage 12.5 mg/kg on day 7; type: functional, organism-based; set-up: dose 12.5 mg/kg
In short: (§2)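 Subcutaneous HT1376 xenografts in nude mice, 6 per treated group and 10 controls. Intraperitoneal dosing as suspensions in 0.5% carboxymethylcellulose/0.9% saline on days 0, 7, 14, 21; tumors measured weekly to day 28. T/C = RTV of treated group / RTV of untreated control group; significance by t-test at the 5% level.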

[3] = test system: Mus musculus; test: Compound was evaluated for antitumor activity (RTV) in HT1376 carcinoma Xenograft, at a dosage 12.5 mg/kg on day 14; type: functional, organism-based; set-up: dose 12.5 mg/kg
In short: (§3)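 HT1376 tumor fragments implanted subcutaneously in nude mice flanks; mice with established palpable tumors randomized into groups of 6 (controls 10). Compounds given intraperitoneally as suspensions in 0.5% carboxymethylcellulose in 0.9% saline, on days 0, 7, 14 and 21. Tumor dimensions on days 0, 7, 14, 21, 28. RTV = 100(mean tumor volume at assessment)/(mean start volume).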

[4] = test system: Mus musculus; test: Compound was evaluated for antitumor activity (RTV) in HT1376 carcinoma Xenograft, at a dosage 12.5 mg/kg on day 28; type: functional, organism-based; set-up: dose 12.5 mg/kg; in short: as §3
[5] = Range is evaluated. (Highest IC50/Lowest IC50); type: functional
[6] = test system: Mus musculus; test: Compound was evaluated for antitumor activity (T/C) in HT1376 carcinoma Xenograft, at a dosage 12.5 mg/kg on day 14; type: functional, organism-based; set-up: dose 12.5 mg/kg; in short: as §2
[7] = test system: Mus musculus; test: Compound was evaluated for antitumor activity (T/C) in HT1376 carcinoma Xenograft, at a dosage 6.25 mg/kg on day 7; type: functional, organism-based; set-up: dose 6.25 mg/kg
In short: (§4)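 Nude mice carrying subcutaneous flank HT1376 fragments; treatment began once tumors were established and palpable, randomized into groups of 6 treated and 10 control mice. Dosing was ip as a suspension in 0.5% carboxymethylcellulose in 0.9% saline on days 0, 7, 14 and 21, at the MTD and two 2-fold dilutions. Tumors were measured on days 0-28. RTV = 100(mean volume at assessment)/(mean start volume); T/C = treated RTV/control RTV.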

[8] = test system: Mus musculus; test: Compound was evaluated for antitumor activity (RTV) in HT1376 carcinoma Xenograft, at a dosage 12.5 mg/kg on day 7; type: functional, organism-based; set-up: dose 12.5 mg/kg; in short: as §3
[9] = test system: Mus musculus; test: Compound was evaluated for antitumor activity (T/C) in PNX/109/TC carcinoma Xenograft, at a dosage 5 mg/kg on day 14; type: functional, organism-based; set-up: dose 5 mg/kg; in short: as §1
[10] = test system: Mus musculus; test: Compound was evaluated for antitumor activity (T/C) in PNX/109/TC carcinoma Xenograft, at a dosage 20 mg/kg on day 21; type: functional, organism-based; set-up: dose 20 mg/kg; in short: as §1
[11] = test system: Mus musculus; test: Compound was evaluated for antitumor activity (T/C) in PNX/109/TC carcinoma Xenograft, at a dosage 10 mg/kg on day 21; type: functional, organism-based; set-up: dose 10 mg/kg; in short: as §1
[12] = test system: Mus musculus; test: Compound was evaluated for antitumor activity (RTV) in PNX/109/TC carcinoma Xenograft, at a dosage 20 mg/kg on day 14; type: functional, organism-based; set-up: dose 20 mg/kg
In short: (§5)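 PXN/109/TC (CH1) ovarian tumor fragments implanted subcutaneously in nude mice flanks; established palpable tumors, groups of 6 (controls 10). Dosed intraperitoneally as suspension in arachis oil on days 0, 7, 14, 21. Tumors measured days 0, 7, 14, 21, 28. RTV = 100(mean tumor volume at assessment)/(mean start volume).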

[13] = test system: Mus musculus; test: Compound was evaluated for antitumor activity (RTV) in HT1376 carcinoma Xenograft, at a dosage 25 mg/kg on day 21; type: functional, organism-based; set-up: dose 25 mg/kg; in short: as §3
[14] = test system: Mus musculus; test: Compound was evaluated for antitumor activity (RTV) in PNX/109/TC carcinoma Xenograft, at a dosage 20 mg/kg on day 7; type: functional, organism-based; set-up: dose 20 mg/kg; in short: as §5
[15] = test system: Mus musculus; test: Compound was evaluated for antitumor activity (RTV) in PNX/109/TC carcinoma Xenograft, at a dosage 10 mg/kg on day 7; type: functional, organism-based; set-up: dose 10 mg/kg; in short: as §5
[16] = test system: Mus musculus; test: Compound was evaluated for antitumor activity (RTV) in HT1376 carcinoma Xenograft, at a dosage 25 mg/kg on day 14; type: functional, organism-based; set-up: dose 25 mg/kg; in short: as §3
[17] = test system: Mus musculus; test: Compound was evaluated for antitumor activity (RTV) in PNX/109/TC carcinoma Xenograft, at a dosage 5 mg/kg on day 28; type: functional, organism-based; set-up: dose 5 mg/kg; in short: as §5
[18] = test system: Mus musculus; test: Compound was evaluated for antitumor activity (RTV) in PNX/109/TC carcinoma Xenograft, at a dosage 5 mg/kg fon day 7; type: functional, organism-based; set-up: dose 5 mg/kg; in short: as §5
[19] = test system: Mus musculus; test: Compound was evaluated for antitumor activity (T/C) in PNX/109/TC carcinoma Xenograft, at a dosage 5 mg/kg on day 21; type: functional, organism-based; set-up: dose 5 mg/kg; in short: as §1
[20] = test system: Mus musculus; test: Compound was evaluated for antitumor activity (T/C) in PNX/109/TC carcinoma Xenograft, at a dosage 10 mg/kg on day 14; type: functional, organism-based; set-up: dose 10 mg/kg; in short: as §1
[21] = test system: Mus musculus; test: Compound was evaluated for antitumor activity (RTV) in PNX/109/TC carcinoma Xenograft, at a dosage 5 mg/kg on day 21; type: functional, organism-based; set-up: dose 5 mg/kg; in short: as §5
[22] = test system: Mus musculus; test: Compound was evaluated for antitumor activity (T/C) in HT1376 carcinoma Xenograft, at a dosage 25 mg/kg on day 14; type: functional, organism-based; set-up: dose 25 mg/kg; in short: as §2
[23] = test system: Mus musculus; test: Compound was evaluated for antitumor activity (T/C) in HT1376 carcinoma Xenograft, at a dosage 25 mg/kg on day 7; type: functional, organism-based; set-up: dose 25 mg/kg; in short: as §4
[24] = test system: Mus musculus; test: Compound was evaluated for antitumor activity (RTV) in HT1376 carcinoma Xenograft, at a dosage 6.25 mg/kg on day 14; type: functional, organism-based; set-up: dose 6.25 mg/kg; in short: as §3
[25] = test system: Mus musculus; test: Compound was evaluated for antitumor activity (T/C) in HT1376 carcinoma Xenograft, at a dosage 25 mg/kg on day 21; type: functional, organism-based; set-up: dose 25 mg/kg; in short: as §2
[26] = test system: Mus musculus; test: Compound was evaluated for antitumor activity (RTV) in PNX/109/TC carcinoma Xenograft, at a dosage 20 mg/kg on day 21; type: functional, organism-based; set-up: dose 20 mg/kg; in short: as §5
[27] = test system: Mus musculus; test: Compound was evaluated for antitumor activity (T/C) in PNX/109/TC carcinoma Xenograft, at a dosage 10 mg/kg on day 28; type: functional, organism-based; set-up: dose 10 mg/kg; in short: as §1
[28] = test system: Mus musculus; test: Compound was evaluated for antitumor activity (T/C) in PNX/109/TC carcinoma Xenograft, at a dosage 20 mg/kg on day 28; type: functional, organism-based; set-up: dose 20 mg/kg; in short: as §1
[29] = test system: Mus musculus; test: Compound was evaluated for antitumor activity (RTV) in HT1376 carcinoma Xenograft, at a dosage 6.25 mg/kg on day 7.; type: functional, organism-based; set-up: dose 6.25 mg/kg; in short: as §3
[30] = test system: Mus musculus; test: Compound was evaluated for antitumor activity (RTV) in PNX/109/TC carcinoma Xenograft, at a dosage 5 mg/kg on day 14; type: functional, organism-based; set-up: dose 5 mg/kg; in short: as §5
[31] = test system: Mus musculus; test: Compound was evaluated for antitumor activity (RTV) in PNX/109/TC carcinoma Xenograft, at a dosage 10 mg/kg on day 21; type: functional, organism-based; set-up: dose 10 mg/kg; in short: as §5
[32] = test system: Mus musculus; test: Compound was evaluated for antitumor activity (RTV) in PNX/109/TC carcinoma Xenograft, at a dosage 10 mg/kg on day 28; type: functional, organism-based; set-up: dose 10 mg/kg; in short: as §5
[33] = test system: Mus musculus; test: Compound was evaluated for antitumor activity (T/C) in HT1376 carcinoma Xenograft, at a dosage 6.25 mg/kg on day 28; type: functional, organism-based; set-up: dose 6.25 mg/kg; in short: as §4

Acetato[2-(dimethylamino)methyl]phenyl-C,N]gold-(III)
T/C [1]: 0.57
T/C [2]: 0.77
RTV [3]: 498
RTV [4]: 1080
Range [5]: 21.6 and 31
T/C [6]: 0.98
T/C [7]: 1.37
RTV [8]: 212
T/C [9]: 0.8
T/C [10]: 0.51
T/C [11]: 1.03
RTV [12]: 200
RTV [13]: 671
RTV [14]: 173
RTV [15]: 173
RTV [16]: 454
RTV [17]: 673
RTV [18]: 160
T/C [19]: 0.84
T/C [20]: 0.9
RTV [21]: 423
T/C [22]: 0.9
T/C [23]: 0.93
RTV [24]: 724
T/C [25]: 0.76
RTV [26]: 258
T/C [27]: 1.34
T/C [28]: 0.77
RTV [29]: 379
RTV [30]: 282
RTV [31]: 515
RTV [32]: 833
T/C [33]: 1.16
